In ChEMBL document CHEMBL1641377, “Discovery of novel, potent, selective, and orally active human glucagon receptor antagonists containing a pyrazole core” (Bioorg Med Chem Lett, 2011):
Calls of active or inactive are those of the source. No cut-off for these calls is given here.

How the values were obtained:
Mus musculus [1] = assay: Antidiabetic activity in transgenic mouse expressing human GCGR assessed as inhibition of glucagon-induced blood glucose excursion at 10 mg/kg, po administered 60 mins before glucagon challenge measured after 48 mins; format: functional, organism-based; parameters: dose 10 mg/kg
Method in brief: (§1)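 hGCGR transgenic mice (only functional receptor is human GCGR), 9 per group, given compound orally, then glucagon 15 µg/kg IP 60 min later (one arm dosed 30 mpk three hours before challenge); blood glucose monitored at 12, 24, 36 and 48 min after glucagon.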

Cytochrome P450 2C8 = biological target: T1, Cytochrome P450 2C8 (Homo sapiens, UniProt P10632); assay: Inhibition of CYP2C8; format: ADME
T1 sequence (P10632 whole entry): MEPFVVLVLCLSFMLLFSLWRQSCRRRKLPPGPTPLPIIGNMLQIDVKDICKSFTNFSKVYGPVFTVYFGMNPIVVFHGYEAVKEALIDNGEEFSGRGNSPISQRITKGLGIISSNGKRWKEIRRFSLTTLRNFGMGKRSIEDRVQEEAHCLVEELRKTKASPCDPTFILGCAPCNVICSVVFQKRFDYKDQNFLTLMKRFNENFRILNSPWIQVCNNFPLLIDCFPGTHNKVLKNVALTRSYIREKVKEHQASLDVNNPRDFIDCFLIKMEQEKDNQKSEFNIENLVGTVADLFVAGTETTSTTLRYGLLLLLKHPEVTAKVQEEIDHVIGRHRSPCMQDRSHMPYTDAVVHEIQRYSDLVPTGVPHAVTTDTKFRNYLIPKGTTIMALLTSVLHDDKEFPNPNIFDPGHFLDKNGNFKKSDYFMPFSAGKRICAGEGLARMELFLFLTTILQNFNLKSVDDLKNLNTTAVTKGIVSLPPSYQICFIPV

Mus musculus [2] = assay: In vivo occupancy of human GCGR transfected in mouse at 10 mg/kg after 3 hrs; format: functional
Method in brief: (§2)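 In vivo receptor occupancy measured in hGCGR transgenic mice after oral dosing, at 1 h post-dose (30 and 10 mpk) and in a separate experiment at 1, 3 and 8 h after 10 mpk.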

Canis familiaris [3] = assay: Cardiotoxicity in dog assessed as effect on cardiovascular parameters at 1 to 10 mg/kg, iv after 30 mins; format: toxicity, organism-based, Canis lupus familiaris, Heart; parameters: dose 1-10 mg/kg, route intravenous; conditions: in vivo, 0.5 h
Oryctolagus cuniculus = species on record: Oryctolagus cuniculus; assay: Binding affinity to DLZ-sensitive rabbit calcium channel up to 10 uM
[4] = Plasma clearance in dog at 0.5 mg/kg, iv and 2 mg/kg, po; format: ADME, organism-based, Canis lupus familiaris
[5] = Drug level in blood of transgenic mouse expressing human GCGR at 30 mg/kg, po after 120 mins; format: ADME, organism-based; parameters: dose 30 mg/kg, route oral; conditions: read-out: Drug uptake
Method in brief: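 Blood drug concentration sampled in hGCGR transgenic mice during the oral glucagon-challenge pharmacodynamic assay at 45 and 120 min post dose, 10 and 30 mpk groups, n = 3 per group.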

[6] = Blood clearance in mouse at 1 mg/kg, iv and 2 mg/kg, po; format: ADME, organism-based
[7] = Half life in mouse at 1 mg/kg, iv and 2 mg/kg, po; format: ADME, organism-based; conditions: in vivo
[8] = Half life in rhesus monkey at 0.5 mg/kg, iv and 2 mg/kg, po; format: ADME, organism-based, Macaca mulatta; conditions: in vivo
Mus musculus [9] = assay: Antidiabetic activity in transgenic mouse expressing human GCGR assessed as inhibition of glucagon-induced blood glucose excursion at 30 mg/kg, po administered 3 hrs before glucagon challenge measured after 48 mins; format: functional, organism-based; parameters: dose 30 mg/kg; method in brief: as §1
[10] = Bioavailability in dog at 0.5 mg/kg, iv and 2 mg/kg, po; format: ADME, organism-based, Canis lupus familiaris; conditions: in vivo
Rhesus monkey = assay: Dose normalized AUC in rhesus monkey at 2 mg/kg, po; format: ADME, organism-based, Macaca mulatta; parameters: dose 2 mg/kg, route oral; conditions: in vivo
Cytochrome P450 3A4 = Cytochrome P450 3A4 (Homo sapiens, UniProt P08684); assay: Inhibition of CYP3A4; format: ADME
Cytochrome P450 3A4, sequence (P08684 whole entry): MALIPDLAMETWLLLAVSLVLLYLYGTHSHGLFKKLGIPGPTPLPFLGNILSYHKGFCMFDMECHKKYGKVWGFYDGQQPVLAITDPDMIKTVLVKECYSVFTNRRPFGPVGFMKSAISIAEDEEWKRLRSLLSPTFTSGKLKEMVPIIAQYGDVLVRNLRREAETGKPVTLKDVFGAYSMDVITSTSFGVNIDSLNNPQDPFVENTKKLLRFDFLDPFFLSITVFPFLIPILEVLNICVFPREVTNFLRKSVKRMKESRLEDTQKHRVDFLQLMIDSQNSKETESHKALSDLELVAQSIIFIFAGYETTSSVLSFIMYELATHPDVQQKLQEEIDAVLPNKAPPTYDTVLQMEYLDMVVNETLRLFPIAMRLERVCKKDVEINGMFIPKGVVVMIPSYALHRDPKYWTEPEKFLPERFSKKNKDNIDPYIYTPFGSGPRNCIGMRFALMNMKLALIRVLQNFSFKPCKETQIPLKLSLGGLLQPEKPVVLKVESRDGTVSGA

Canis familiaris [11] = assay: Dose normalized AUC in dog at 2 mg/kg, po; format: ADME, organism-based, Canis lupus familiaris; parameters: dose 2 mg/kg, route oral; conditions: in vivo
[12] = Plasma concentration in rhesus monkey at 1 mg/kg, po after 4 hrs; format: ADME, organism-based, Macaca mulatta; parameters: dose 1 mg/kg, route oral
Method in brief: (§3)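 Overnight-fasted rhesus monkeys received the oral dose 4 h before the glucagon challenge (15 µg/kg im, time zero). Plasma drug level was sampled at the time of the challenge (t = 0, n = 4). Plasma glucose was then followed every 10 min and expressed as the change from time zero.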

Glucagon receptor [13] = biological target: Glucagon receptor (Homo sapiens, UniProt P47871); assay: Antagonist activity at human GCGR expressed in CHO cells assessed as inhibition of glucagon-induced cAMP accumulation; format: functional, cell-based
Glucagon receptor (Homo sapiens, UniProt P47871), sequence (P47871 whole entry): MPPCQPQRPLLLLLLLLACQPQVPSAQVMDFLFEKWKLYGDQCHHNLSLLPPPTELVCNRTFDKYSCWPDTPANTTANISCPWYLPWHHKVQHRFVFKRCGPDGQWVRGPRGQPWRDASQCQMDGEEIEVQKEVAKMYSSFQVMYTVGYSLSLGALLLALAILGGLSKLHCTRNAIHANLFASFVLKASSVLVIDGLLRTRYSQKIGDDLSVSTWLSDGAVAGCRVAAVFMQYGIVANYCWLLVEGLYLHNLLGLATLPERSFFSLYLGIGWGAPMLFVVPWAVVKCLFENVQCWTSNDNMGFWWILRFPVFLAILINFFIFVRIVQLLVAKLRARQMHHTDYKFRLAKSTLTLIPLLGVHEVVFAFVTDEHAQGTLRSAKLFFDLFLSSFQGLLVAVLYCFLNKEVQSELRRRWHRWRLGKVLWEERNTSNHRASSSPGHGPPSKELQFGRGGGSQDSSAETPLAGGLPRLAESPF
Method in brief: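 Inhibition of glucagon-induced cAMP accumulation in CHO cells transfected with human GCGR; IC50 derived, n given where replicated.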

[14] = biological target: T2, Gastric inhibitory polypeptide receptor (Homo sapiens, UniProt P48546); assay: Antagonist activity at human GIPR expressed in CHO cells assessed as inhibition of glucagon-induced cAMP accumulation; format: functional, cell-based
T2 sequence (P48546 whole entry): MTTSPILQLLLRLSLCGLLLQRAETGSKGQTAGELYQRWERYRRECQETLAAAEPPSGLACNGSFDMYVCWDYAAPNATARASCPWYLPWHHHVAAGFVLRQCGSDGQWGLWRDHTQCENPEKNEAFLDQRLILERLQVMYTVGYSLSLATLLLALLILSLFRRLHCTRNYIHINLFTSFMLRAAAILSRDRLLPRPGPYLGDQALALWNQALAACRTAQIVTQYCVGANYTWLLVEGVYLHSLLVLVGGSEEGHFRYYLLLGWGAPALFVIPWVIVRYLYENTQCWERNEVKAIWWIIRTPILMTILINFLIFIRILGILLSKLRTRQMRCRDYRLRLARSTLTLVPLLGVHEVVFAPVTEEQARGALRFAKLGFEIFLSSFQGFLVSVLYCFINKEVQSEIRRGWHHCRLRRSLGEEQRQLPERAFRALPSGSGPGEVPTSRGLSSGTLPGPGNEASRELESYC

[15] = Bioavailability in rat at 1 mg/kg, iv and 2 mg/kg, po; format: ADME, organism-based; conditions: in vivo
[16] = biological target: Pituitary adenylate cyclase-activating polypeptide type I receptor (Homo sapiens, UniProt P41586); assay: Antagonist activity at human PACAPR1 expressed in CHO cells assessed as inhibition of glucagon-induced cAMP accumulation; format: functional, cell-based
Pituitary adenylate cyclase-activating polypeptide type I receptor, sequence (P41586 whole entry): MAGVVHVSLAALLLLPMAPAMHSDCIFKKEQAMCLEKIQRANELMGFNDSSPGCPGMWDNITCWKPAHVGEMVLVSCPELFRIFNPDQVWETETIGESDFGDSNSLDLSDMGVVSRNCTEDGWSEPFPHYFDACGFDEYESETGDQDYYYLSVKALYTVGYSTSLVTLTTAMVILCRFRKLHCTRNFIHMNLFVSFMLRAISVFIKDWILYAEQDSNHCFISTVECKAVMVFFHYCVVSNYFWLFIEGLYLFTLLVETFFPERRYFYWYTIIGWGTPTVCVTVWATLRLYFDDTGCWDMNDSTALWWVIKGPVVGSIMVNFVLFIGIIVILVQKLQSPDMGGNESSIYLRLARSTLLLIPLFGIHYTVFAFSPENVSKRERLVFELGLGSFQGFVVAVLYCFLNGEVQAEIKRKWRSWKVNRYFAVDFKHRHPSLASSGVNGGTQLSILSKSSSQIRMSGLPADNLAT

Glucagon receptor [17] = biological target: Glucagon receptor (Mus musculus, UniProt Q61606); assay: Antagonist activity at mouse GCGR assessed as inhibition of glucagon-induced cAMP accumulation; format: functional
Glucagon receptor (Mus musculus, UniProt Q61606), sequence (Q61606 whole entry): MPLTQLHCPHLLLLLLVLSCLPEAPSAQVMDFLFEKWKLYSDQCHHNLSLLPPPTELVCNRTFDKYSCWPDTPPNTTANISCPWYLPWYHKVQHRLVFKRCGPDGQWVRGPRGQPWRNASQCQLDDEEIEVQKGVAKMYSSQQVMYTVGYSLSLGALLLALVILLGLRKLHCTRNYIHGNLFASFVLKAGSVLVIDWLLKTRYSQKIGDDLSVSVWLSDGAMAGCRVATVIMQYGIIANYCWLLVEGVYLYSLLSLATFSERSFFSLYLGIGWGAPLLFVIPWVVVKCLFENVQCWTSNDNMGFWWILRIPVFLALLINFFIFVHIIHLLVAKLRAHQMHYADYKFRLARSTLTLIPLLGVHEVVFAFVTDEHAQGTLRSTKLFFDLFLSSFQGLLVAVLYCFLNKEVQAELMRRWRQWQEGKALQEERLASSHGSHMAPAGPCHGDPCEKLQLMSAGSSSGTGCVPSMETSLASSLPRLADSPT

Mus musculus [18] = assay: In vivo occupancy of human GCGR transfected in mouse at 10 mg/kg after 1 hr; format: functional; method in brief: as §2
[19] = Plasma concentration in rhesus monkey at 10 mg/kg, po after 4 hrs; format: ADME, organism-based, Macaca mulatta; parameters: dose 10 mg/kg, route oral; method in brief: as §3

- IC50 (Cytochrome P450 2C8): 19 µM
- Activity (Oryctolagus cuniculus): inactive
- clearance [4]: 0.0294 L/h/kg
- concentration at 2 h [5]: 14.2 µM
- clearance [6]: 0.366 L/h/kg
- half-life [7]: 2.3 h
- half-life [8]: 10 h
- bioavailability [10]: 46%
- AUC (Rhesus monkey): 30 µM·kg·h/mg
- IC50 (Cytochrome P450 3A4): 39 µM
- AUC (Canis familiaris [11]): 27 µM·kg·h/mg
- concentration at 4 h [12]: 0.6 µM
- IC50 (Glucagon receptor [13]): 0.11 µM
- IC50 [14]: 7.5 µM
- bioavailability [15]: 57%
- IC50 [16]: > 7 µM
- IC50 (Glucagon receptor [17]): 2 µM
- concentration at 4 h [19]: 8.8 µM
Compound: O=C(O)CCNC(=O)c1ccc(Cn2nc(-c3cc(Cl)cc(Cl)c3)cc2-c2ccc(OC(F)(F)F)cc2)cc1
- inhibition (Mus musculus [1]): Active
- Activity (Mus musculus [2]): 60%
- Activity (Canis familiaris [3]): Non-toxic
- inhibition (Mus musculus [9]): Active
- Activity (Mus musculus [18]): 64%
